From ChEMBL document CHEMBL2401625, “Synthesis and evaluation of pharmacological properties of some new xanthone derivatives with piperazine moiety” (Bioorg Med Chem Lett, 2013)
The source made the active and inactive calls. The rule behind the calls is not given here.

Tests used:
[1] = Displacement of [3H]CGP-12177 from beta1-adrenergic receptor in rat cerebral cortex after 60 mins by scintillation counting; type: tissue-based
How it was run: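 Radioligand binding on rat brain tissue membranes, run in 96-well format. Ki was calculated by the Cheng–Prusoff equation.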

[2] = target: T1, Adrenergic receptor alpha-1 (Rattus norvegicus, UniProt P15823+P23944+P43140); experiment: Displacement of [3H]prazosin from alpha1-adrenergic receptor in rat cerebral cortex after 30 mins by scintillation counting; type: tissue-based
T1 sequence (P15823 whole entry): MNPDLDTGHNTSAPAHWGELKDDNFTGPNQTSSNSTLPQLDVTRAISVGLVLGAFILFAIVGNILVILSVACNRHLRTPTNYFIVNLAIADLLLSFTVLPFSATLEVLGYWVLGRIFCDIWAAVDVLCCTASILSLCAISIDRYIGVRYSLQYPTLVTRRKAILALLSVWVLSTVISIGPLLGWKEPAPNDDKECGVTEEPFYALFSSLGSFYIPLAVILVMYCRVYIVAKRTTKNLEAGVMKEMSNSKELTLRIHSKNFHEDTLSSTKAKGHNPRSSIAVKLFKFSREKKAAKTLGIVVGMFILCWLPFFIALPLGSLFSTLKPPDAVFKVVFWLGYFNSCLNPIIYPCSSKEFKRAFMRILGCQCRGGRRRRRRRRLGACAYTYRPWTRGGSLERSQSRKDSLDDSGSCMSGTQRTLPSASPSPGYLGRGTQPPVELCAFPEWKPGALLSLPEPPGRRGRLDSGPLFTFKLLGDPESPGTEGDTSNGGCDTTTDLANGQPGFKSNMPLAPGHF
T1 sequence (P23944 whole entry): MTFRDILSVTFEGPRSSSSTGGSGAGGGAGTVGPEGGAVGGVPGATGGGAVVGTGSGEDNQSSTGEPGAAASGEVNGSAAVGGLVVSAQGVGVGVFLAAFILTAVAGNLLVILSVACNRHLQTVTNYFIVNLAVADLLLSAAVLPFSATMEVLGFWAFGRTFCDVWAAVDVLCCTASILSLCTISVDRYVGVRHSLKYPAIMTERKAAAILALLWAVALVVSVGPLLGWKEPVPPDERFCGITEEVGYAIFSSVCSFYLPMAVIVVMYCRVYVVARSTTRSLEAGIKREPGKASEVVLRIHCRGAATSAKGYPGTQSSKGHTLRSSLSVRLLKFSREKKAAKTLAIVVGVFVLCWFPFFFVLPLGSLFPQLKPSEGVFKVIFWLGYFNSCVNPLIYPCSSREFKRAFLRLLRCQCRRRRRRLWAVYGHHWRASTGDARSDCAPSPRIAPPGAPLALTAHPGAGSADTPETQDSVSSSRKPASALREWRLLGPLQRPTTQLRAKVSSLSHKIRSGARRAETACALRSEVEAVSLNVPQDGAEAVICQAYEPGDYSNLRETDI
T1 sequence (P43140 whole entry): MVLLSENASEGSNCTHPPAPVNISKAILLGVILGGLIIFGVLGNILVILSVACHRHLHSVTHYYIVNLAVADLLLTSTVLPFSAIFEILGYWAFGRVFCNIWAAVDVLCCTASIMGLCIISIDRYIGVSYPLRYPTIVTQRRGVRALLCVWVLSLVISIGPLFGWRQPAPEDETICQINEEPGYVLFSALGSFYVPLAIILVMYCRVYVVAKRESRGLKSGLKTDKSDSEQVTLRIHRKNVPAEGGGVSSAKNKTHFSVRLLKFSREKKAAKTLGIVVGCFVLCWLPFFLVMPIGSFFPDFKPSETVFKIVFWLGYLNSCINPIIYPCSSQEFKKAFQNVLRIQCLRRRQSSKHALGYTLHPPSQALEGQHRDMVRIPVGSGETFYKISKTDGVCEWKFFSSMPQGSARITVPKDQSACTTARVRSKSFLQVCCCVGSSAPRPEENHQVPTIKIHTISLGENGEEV
How it was run: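 Radioligand binding on rat brain tissue membranes, run in 96-well format. [3H]prazosin was used for α1 (n = 2) and [3H]CGP-12177 for β1 (n = 2). Ki was calculated by the Cheng–Prusoff equation.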

[3] = target: 5-hydroxytryptamine receptor 7 (Homo sapiens, UniProt P34969); experiment: Displacement of [3H]5-CT from human 5HT7b receptor expressed in HEK293 cells after 1 hr; type: cell-based
Chain of 5-hydroxytryptamine receptor 7 (P34969 whole entry): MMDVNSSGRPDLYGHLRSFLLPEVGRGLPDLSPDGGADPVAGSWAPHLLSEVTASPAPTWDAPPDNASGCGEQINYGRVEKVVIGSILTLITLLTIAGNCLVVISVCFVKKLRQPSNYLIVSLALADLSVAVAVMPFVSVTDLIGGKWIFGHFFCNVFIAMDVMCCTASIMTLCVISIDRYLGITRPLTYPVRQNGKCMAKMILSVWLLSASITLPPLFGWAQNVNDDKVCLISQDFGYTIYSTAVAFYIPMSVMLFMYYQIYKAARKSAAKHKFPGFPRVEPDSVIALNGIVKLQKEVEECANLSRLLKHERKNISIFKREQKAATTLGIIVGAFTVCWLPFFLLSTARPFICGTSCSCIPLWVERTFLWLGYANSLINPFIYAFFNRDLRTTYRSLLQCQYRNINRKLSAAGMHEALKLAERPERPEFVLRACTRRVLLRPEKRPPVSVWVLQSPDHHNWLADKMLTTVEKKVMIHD

[4] = target: 5-hydroxytryptamine receptor 6 (Homo sapiens, UniProt P50406); experiment: Displacement of [3H]LSD from human 5HT6 receptor expressed in HEK293 cells after 1 hr; type: cell-based
Chain of 5-hydroxytryptamine receptor 6 (P50406 whole entry): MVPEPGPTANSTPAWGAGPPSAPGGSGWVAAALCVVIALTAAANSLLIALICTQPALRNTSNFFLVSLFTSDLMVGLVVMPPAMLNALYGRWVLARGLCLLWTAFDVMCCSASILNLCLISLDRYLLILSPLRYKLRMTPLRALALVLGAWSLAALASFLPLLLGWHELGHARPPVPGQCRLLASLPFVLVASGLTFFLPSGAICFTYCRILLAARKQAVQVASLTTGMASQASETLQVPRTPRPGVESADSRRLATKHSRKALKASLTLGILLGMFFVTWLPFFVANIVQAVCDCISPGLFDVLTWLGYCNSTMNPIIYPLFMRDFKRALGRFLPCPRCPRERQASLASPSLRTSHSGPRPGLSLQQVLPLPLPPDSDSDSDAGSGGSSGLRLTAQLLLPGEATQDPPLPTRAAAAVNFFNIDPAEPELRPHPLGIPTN

[5] = target: T2, 5-hydroxytryptamine receptor 1A (Homo sapiens, UniProt P08908); experiment: Displacement of [3H]8-OH-DPAT from human 5HT1A receptor expressed in HEK293 cells after 1 hr; type: cell-based
T2 sequence (P08908 whole entry): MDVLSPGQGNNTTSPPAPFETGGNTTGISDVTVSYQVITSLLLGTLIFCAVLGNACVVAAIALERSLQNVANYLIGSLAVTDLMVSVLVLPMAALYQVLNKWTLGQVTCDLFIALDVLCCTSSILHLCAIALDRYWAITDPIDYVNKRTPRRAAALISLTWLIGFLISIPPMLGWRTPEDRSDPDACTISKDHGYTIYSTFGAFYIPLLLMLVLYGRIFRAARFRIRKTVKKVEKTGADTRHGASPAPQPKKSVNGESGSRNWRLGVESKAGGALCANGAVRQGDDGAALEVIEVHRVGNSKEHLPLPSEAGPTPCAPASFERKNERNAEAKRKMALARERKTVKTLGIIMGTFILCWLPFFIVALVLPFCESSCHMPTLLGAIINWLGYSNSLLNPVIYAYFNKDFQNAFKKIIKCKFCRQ

Mus musculus [6] = experiment: Anticonvulsant activity in CF1 mouse assessed as protection against maximal electroshock-induced seizures at 300 mg/kg, ip after 0.5 hrs; type: functional, organism-based; design: dose 300 mg/kg
How it was run: (§1)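 Mice given compound i.p. at 30, 100 or 300 mg/kg and tested 0.5 or 4 h after dosing. Seizures were induced by maximal electroshock (MES) or subcutaneous metrazole (ScMet). Prevention of seizures counts as protection. Result is recorded as number of animals protected over number tested.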

Mus musculus [7] = experiment: Anticonvulsant activity in CF1 mouse assessed as protection against maximal electroshock-induced seizures at 100 mg/kg, ip after 0.5 hrs; type: functional, organism-based; design: dose 100 mg/kg; how it was run: as §1
Mus musculus [8] = experiment: Anticonvulsant activity in CF1 mouse assessed as protection against maximal electroshock-induced seizures at 30 mg/kg, ip after 0.5 hrs; type: functional, organism-based; design: dose 30 mg/kg; how it was run: as §1
Rattus norvegicus [9] = species on record: Rattus norvegicus; experiment: Displacement of [3H]CGP-12177 from beta1-adrenergic receptor in rat cerebral cortex at 50 uM after 60 mins by scintillation counting; type: tissue-based
Rattus norvegicus [10] = experiment: Anticonvulsant activity in Sprague-Dawley rat assessed as protection against maximal electroshock-induced seizures at 30 mg/kg, po after 0.25 hrs; type: functional, organism-based; design: dose 30 mg/kg
How it was run: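 Rats dosed orally at 30 mg/kg and tested in MES at several time points after dosing. Protection means seizures were prevented. Result is recorded as number of animals protected over number tested.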

Mus musculus [11] = experiment: Anticonvulsant activity in CF1 mouse assessed as protection against subcutaneous metrazole-induced seizures at 300 mg/kg, ip after 4 hrs; type: functional, organism-based; design: dose 300 mg/kg; how it was run: as §1
Mus musculus [12] = experiment: Anticonvulsant activity in CF1 mouse assessed as protection against subcutaneous metrazole-induced seizures at 100 mg/kg, ip after 4 hrs; type: functional, organism-based; design: dose 100 mg/kg; how it was run: as §1
Mus musculus [13] = experiment: Anticonvulsant activity in CF1 mouse assessed as protection against subcutaneous metrazole-induced seizures at 30 mg/kg, ip after 4 hrs; type: functional, organism-based; design: dose 30 mg/kg; how it was run: as §1
Mus musculus [14] = experiment: Anticonvulsant activity in CF1 mouse assessed as protection against subcutaneous metrazole-induced seizures at 300 mg/kg, ip after 0.5 hrs; type: functional, organism-based; design: dose 300 mg/kg; how it was run: as §1
Mus musculus [15] = experiment: Anticonvulsant activity in CF1 mouse assessed as protection against subcutaneous metrazole-induced seizures at 100 mg/kg, ip after 0.5 hrs; type: functional, organism-based; design: dose 100 mg/kg; how it was run: as §1
Mus musculus [16] = experiment: Anticonvulsant activity in CF1 mouse assessed as protection against subcutaneous metrazole-induced seizures at 30 mg/kg, ip after 0.5 hrs; type: functional, organism-based; design: dose 30 mg/kg; how it was run: as §1
Mus musculus [17] = experiment: Anticonvulsant activity in CF1 mouse assessed as protection against maximal electroshock-induced seizures at 300 mg/kg, ip after 4 hrs; type: functional, organism-based; design: dose 300 mg/kg; how it was run: as §1
Mus musculus [18] = experiment: Anticonvulsant activity in CF1 mouse assessed as protection against maximal electroshock-induced seizures at 30 mg/kg, ip after 4 hrs; type: functional, organism-based; design: dose 30 mg/kg; how it was run: as §1
Mus musculus [19] = experiment: Anticonvulsant activity in CF1 mouse assessed as protection against maximal electroshock-induced seizures at 100 mg/kg, ip after 4 hrs; type: functional, organism-based; design: dose 100 mg/kg; how it was run: as §1
Mus musculus [20] = experiment: Neurotoxicity in CF1 mouse assessed as minimal motor impairment at 300 mg/kg, ip after 4 hrs by rotorod test; type: toxicity, organism-based; design: dose 300 mg/kg, route intraperitoneal; conditions: in vivo
How it was run: (§2)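 Rotarod neurotoxicity screen in mice dosed i.p. at 30, 100 or 300 mg/kg, read 0.5 or 4 h after dosing. The animal must stay on a rod rotating at 6 rpm without falling, measured 3 times within 1 min. A fall counts as minimal motor impairment. Result is recorded as impaired animals over animals used.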

Mus musculus [21] = experiment: Neurotoxicity in CF1 mouse assessed as minimal motor impairment at 30 mg/kg, ip after 4 hrs by rotorod test; type: toxicity, organism-based; design: dose 30 mg/kg, route intraperitoneal; conditions: in vivo; how it was run: as §2
Mus musculus [22] = experiment: Neurotoxicity in CF1 mouse assessed as minimal motor impairment at 100 mg/kg, ip after 4 hrs by rotorod test; type: toxicity, organism-based; design: dose 100 mg/kg, route intraperitoneal; conditions: in vivo; how it was run: as §2
Mus musculus [23] = experiment: Neurotoxicity in CF1 mouse assessed as minimal motor impairment at 100 mg/kg, ip after 0.5 hrs by rotorod test; type: toxicity, organism-based; design: dose 100 mg/kg, route intraperitoneal; conditions: in vivo; how it was run: as §2
Mus musculus [24] = experiment: Neurotoxicity in CF1 mouse assessed as minimal motor impairment at 30 mg/kg, ip after 0.5 hrs by rotorod test; type: toxicity, organism-based; design: dose 30 mg/kg, route intraperitoneal; conditions: in vivo; how it was run: as §2

Structure (SMILES) | Ki [2] | Ki [3] | Ki [4] | Ki [5] | Activity (Mus musculus [6]) | Activity (Mus musculus [7]) | Activity (Mus musculus [8]) | inhibition (Rattus norvegicus [9]) | Activity (Mus musculus [11]) | Activity (Mus musculus [12]) | Activity (Mus musculus [13]) | Activity (Mus musculus [14]) | Activity (Mus musculus [15]) | Activity (Mus musculus [16]) | Activity (Mus musculus [17]) | Activity (Mus musculus [18]) | Activity (Mus musculus [19]) | also measured
COc1ccccc1N1CCN(Cc2ccc3oc4ccccc4c(=O)c3c2)CC1.Cl | 3.66 µM | 0.426 µM | 5.94 µM | 0.117 µM | – | – | – | – | – | – | – | – | – | – | – | – | – | Ki [1]: > 10 µM
COc1ccc2c(=O)c3cc(CN4CCN(Cc5ccccc5)CC4)ccc3oc2c1 | – | – | – | – | inactive | inactive | inactive | inactive | inactive | inactive | inactive | inactive | inactive | inactive | Active | inactive | – | Activity (Rattus norvegicus [10]): inactive
COc1ccc2c(=O)c3cc(CN4CCN(c5ccccc5OC)CC4)ccc3oc2c1 | – | – | – | – | inactive | inactive | inactive | – | inactive | inactive | inactive | inactive | inactive | inactive | inactive | inactive | inactive | –
COc1ccc2c(=O)c3cccc(CN4CCN(c5ccccc5OC)CC4)c3oc2c1.Cl | 0.17 µM | 0.195 µM | 9.36 µM | 0.024 µM | inactive | inactive | inactive | inactive | inactive | inactive | inactive | inactive | inactive | inactive | inactive | inactive | inactive | Activity (Mus musculus [20]): Non-toxic; Activity (Mus musculus [21]): Non-toxic; Activity (Mus musculus [22]): Non-toxic; Activity (Mus musculus [23]): Non-toxic; Activity (Mus musculus [24]): Non-toxic
COc1ccc2c(=O)c3cc(CN4CCN(C)CC4)ccc3oc2c1.Cl.Cl | 0.49 µM | 17 µM | 19.1 µM | 15.8 µM | – | – | – | – | – | – | – | – | – | – | – | – | – | –
